From PubChem BioAssay
A selection: hits, their analogues and other compounds. The true share with any hit is near 3.5%.
PRMT1 inh: blocks human protein arginine methyltransferase 1. actives 1.3% (n = 370,000). recombinant PRMT1, activity-based probe fluorescence polarization. AID 652257. Q99873. inhibition, % at 2.79 µM;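 active = inhibition above about 21% made by adding two undisclosed values, limit read from the data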
mABHD4 FP: ABHD4 (mouse) inhibition, primary FP screen | Q8VD66 | AID 720543 | inhibition, % at 8.92 µM | actives 0.54% (n = 370,000) | purified mABHD4, FP-Rh probe fluorescence polarization;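 active = inhibition exceeding the mean over every tested compound plus 3 SD, cut at about 30% in these data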
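system = mouse ABHD4 enzyme, wild type | medium = HEPES pH 7.0, NaCl, Pluronic buffer | also added = FP-Rh probe | incubation = Enzyme–compound pre-incubation 45 min, then probe 60 min, both 25 °C | technique = fluorescence polarization, excitation 525 nm, emission 598 nm, BODIPY TMR filters | controls = S159A mutant high control, sample median low control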
SIAE primary: human SIAE inhibition, primary screen; Q9HAT2; SIAE FP-Rh probe binding, fluorescence polarization; inhibition, % at 9.66 µM; actives 0.69% (n = 370,000); AID 1053197;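 active = inhibition above a cutoff: mean of compounds within the control limits plus 3 SD of those, cut at about 17% in these data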
rCAG RNA binder: molecules binding r(CAG) RNA repeats; inhibition, % at 3 µM; r(CAG) RNA repeat, TO-PRO-1 dye displacement fluorescence; actives 1.3% (n = 370,000);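 active = inhibition above the plate cutoff, the mean of all test compounds on that plate plus 3 SD, cut at about 35% in these data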;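 note: higher means more dye released from RNA so lower well fluorescence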
TCR CD3 inh: inhibitors of human TCR-CD3 interaction. TAMRA-labeled TCR probe fluorescence, biochemical. inhibition, % at 9.4 µM. actives 0.37% (n = 360,000); in the data active = inhibition above about 19%;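 note: recombinant mutant TCR 2C K166C tagged with TAMRA read by polarization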
HTRA1 inhibitor: blocks human HTRA1 serine peptidase. Q92743. recombinant HTRA1, FP-rhodamine activity-based probe, fluorescence polarization. inhibition, % at 5.96 µM. actives 0.5% (n = 340,000). AID 504803; in the data active = inhibition above about 36%
Target sequence (Q92743 whole entry, looked up): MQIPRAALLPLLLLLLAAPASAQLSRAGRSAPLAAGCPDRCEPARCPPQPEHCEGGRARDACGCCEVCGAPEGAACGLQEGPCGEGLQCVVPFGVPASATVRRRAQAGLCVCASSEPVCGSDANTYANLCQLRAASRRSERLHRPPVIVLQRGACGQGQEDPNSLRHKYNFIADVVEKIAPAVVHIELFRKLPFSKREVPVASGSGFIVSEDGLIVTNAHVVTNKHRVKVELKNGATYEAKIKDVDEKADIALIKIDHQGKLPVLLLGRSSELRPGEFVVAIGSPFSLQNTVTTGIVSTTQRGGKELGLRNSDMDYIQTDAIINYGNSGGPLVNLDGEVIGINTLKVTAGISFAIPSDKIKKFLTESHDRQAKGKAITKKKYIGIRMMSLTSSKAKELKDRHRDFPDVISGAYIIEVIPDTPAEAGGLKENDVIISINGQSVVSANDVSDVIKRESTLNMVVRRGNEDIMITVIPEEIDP
rCAG binder conf: r(CAG) RNA repeat binding, confirmation; shares compounds with rCAG RNA binder; TO-PRO-1 dye displacement fluorescence; inhibition, % at 3 µM; actives 70% (n = 4,300); AID 652065;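 active = inhibition above a per-plate cutoff, the mean inhibition of sample wells plus 3 SD, cut at about 35% in these data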;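 note: loss of TO-PRO-1 fluorescence as compound displaces dye from 1x1 AA loop RNA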
DNA CAG counter: counter-screen for rCAG RNA binders: DNA CAG dye complex inhibitors. shares compounds with rCAG RNA binder. d(CAG) DNA oligo TO-PRO-1 dye displacement, fluorescence. inhibition, % at 3 µM. actives 94% (n = 4,300). AID 652068;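 active = inhibition above its plate's cutoff, the mean test-well inhibition plus 3 SD, cut at about 4.8% in these data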;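 note: hits displace the dye from DNA and so lower well fluorescence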
DNA CAG DR: disrupts DNA CAG TO-PRO-1 complex in dose response. IC50, µM. actives 20% (n = 250). DNA CAG/GTC duplex TO-PRO-1 dye displacement fluorescence. AID 686960. shares compounds with rCAG RNA binder; in the data active = IC50 below about 10 µM
A number is an active result; - = inactive; . = not tested or not shown.

SMILES	PRMT1 inh	mABHD4 FP	SIAE primary	rCAG RNA binder	TCR CD3 inh	HTRA1 inhibitor	rCAG binder conf	DNA CAG counter	others
CC1(C(=O)NS(=O)(=O)c2cccc(Cl)c2)CCN1C(=O)Cc1ccc(-c2ccccc2)cc1 (stereo unspecified)	-	-	-	74	-	.	68	29
O=C(CCC(=O)N1CCN(C2c3ccccc3-c3ccccc32)CC1)Nc1nnc(C(F)(F)F)s1	-	-	-	-	.	.	.	.
CCOC(=O)[C@]12CCCCC/C=C\1N(CCc1ccc(Cl)cc1)C(=O)[C@H]2CC(=O)N1CCCC1	-	-	-	-	.	.	.	.
CCN(CC)S(=O)(=O)c1ccc(N2CCOCC2)c(NS(=O)(=O)c2ccc(Cl)s2)c1	-	-	-	44	-	-	39	10
COc1cc(/C=C2/C(=O)NN(c3cccc(F)c3)C2=O)ccc1OC(=O)c1ccco1	-	-	-	46	-	-	82	44
O=C(COc1ccccc1/C=C1\SC(=O)NC1=O)Nc1ccccc1	-	-	-	35	-	-	48	15
CCN(C(=O)C1CCCN(c2nnc(-n3cccc3)s2)C1)c1ccccc1C (stereo unspecified)	-	-	-	-	.	.	.	.
CC(C)C(OC(=O)C1=Cc2ccccc2OC1)C(=O)NCC1CCCO1 (stereo unspecified)	-	-	-	35	-	-	48	17
COc1ccc2c(c1)Cc1cc(NC(=O)c3ccccc3-c3ccccc3C(=O)O)ccc1-2	-	-	-	63	-	-	66	28
COc1ccccc1C(=O)Nc1ccc(C(=O)Nc2ccccc2C(=O)O)cc1	-	-	-	42	-	-	60	20
O=C(NCc1ccc(F)c(F)c1)C1C2C=CC3(CN(Cc4ccccc4)C(=O)C13)O2 (stereo unspecified)	-	-	-	-	.	.	.	.
CCCc1cc(=O)oc2cc(C)cc(OCC(=O)N[C@@H](CSCc3ccccc3)C(=O)O)c12	-	-	-	62	-	-	50	13
O=C(O)COc1ccccc1/C=N/NC(=O)c1cc(-c2ccc(Cl)cc2)nc2ccccc12	-	-	-	79.1	-	-	72.4	33.2	DNA CAG DR=-
O=C(O)COc1ccc2c(c1)O/C(=C\c1cccs1)C2=O	-	-	-	-	-	-	.	.
CCOc1ccc(/C=C/c2[nH]c(=O)[nH]c(=O)c2[N+](=O)[O-])cc1	-	-	-	39	-	-	-	7.0
COc1ccc(/C=C/C(=O)c2ccc(O)cc2)cc1COc1ccc(F)cc1	-	-	-	-	-	-	.	.
COC(=O)C[C@@H]1CC[C@H]2[C@H](COc3ccc(NC(=O)c4ccc(OC)cc4)cc3C(=O)N2C)O1	-	-	-	-	.	.	.	.
COc1ccc(Cn2c(NC(=O)c3ccccc3)nc(Cc3ccccc3)c2-c2ccccc2)c(OC)c1	-	-	-	-	.	.	.	.
COCCCNC(=O)C[C@H]1C[C@@]2(C(=O)OC)C(=C[C@H](C(C)C)O[C@@H]2C2CC2)N(CCC2=CCCCC2)C1=O	-	-	-	-	.	.	.	.
C=CC[C@@H]1NN2C(=O)[C@@H](CCCC)[C@@H]3c4cc5ccccc5cc4C=NN3[C@@H]2c2cc3ccccc3cc21	-	-	-	-	.	.	.	.
COc1cc(Nc2nc3ccccc3nc2NS(=O)(=O)c2ccc([N+](=O)[O-])cc2)cc(OC)c1OC	-	-	-	-	-	-	.	.
COc1ccc(Cn2c(O)cc(=O)[nH]c2=O)cc1	-	-	-	-	-	-	.	.
O=C(Nc1cccc(S(=O)(=O)NC2=NCCCCC2)c1)c1cc(-c2ccco2)nc2ccccc12	-	-	-	35	-	-	-	16
Cc1ccc(CN2CCCCC(NC(=O)Nc3cccc([N+](=O)[O-])c3)C2=O)cc1 (stereo unspecified)	-	-	-	-	.	.	.	.
CCCOc1ccc(-c2csc3ncn(Cc4ccc(C(=O)O)cc4)c(=O)c23)cc1	-	-	-	51	-	-	40	11
SMILES	PRMT1 inh	mABHD4 FP	SIAE primary	rCAG RNA binder	TCR CD3 inh	HTRA1 inhibitor	rCAG binder conf	DNA CAG counter	others
COc1cc(Cl)c(C)cc1NC(=O)c1ccc2c(SCC(=O)O)c3c(nc2c1)CCCC3	-	-	-	-	-	-	.	.
Nc1[nH]c2cc(C(F)(F)F)ccc2c1C(=O)NC1CCCCC1	-	-	-	-	.	.	.	.
COc1ccc(OC)c(Nc2ccc(C(=O)O)cc2[N+](=O)[O-])c1	-	-	-	-	-	-	.	.
CSC(=NS(=O)(=O)c1ccccc1)NNC(=O)c1c(-c2c(Cl)cccc2Cl)noc1C	-	-	-	35	-	.	-	-
N#C/C(=C\c1c[nH]c2ccccc12)C(=O)NC1CC1	-	-	-	54	-	-	-	-
COc1ccccc1OCC(=O)Nc1cc(NC(=O)COc2ccccc2OC)cc(C(=O)O)c1	-	-	-	46	-	-	-	-
CCN(CC)C(=S)SCC(=O)Nc1ccc(S(N)(=O)=O)cc1	-	-	-	-	-	-	.	.
CCOc1ccccc1N(CC(=O)NCCc1ccc(OC)c(OC)c1)S(=O)(=O)c1ccccc1	-	-	-	43	-	-	-	-
Cc1cccc(Cn2cc(CN3CC(N(C)CCCOC(=O)c4cc5ccccc5o4)CS3(=O)=O)nn2)c1 (stereo unspecified)	-	-	-	-	.	.	.	.
O=C(NCCCN1CCN(c2ccc(F)cc2)CC1)NCc1ccccc1	-	-	-	-	.	.	.	.
CCCOc1ccc(C2C(C(=O)c3cc4ccccc4o3)=C(O)C(=O)N2c2cc(C)on2)cc1OC (stereo unspecified)	-	-	-	40	-	-	76	42
COc1cccc(C2C(C(=O)c3cc4ccccc4o3)=C(O)C(=O)N2c2cc(C)on2)c1 (stereo unspecified)	-	-	-	48	-	-	52	18
CCOC(=O)N1CCN(C(=O)C(CC)c2ccccc2)CC1 (stereo unspecified)	-	-	-	39	-	-	-	-
COc1cccc(/C=C2\SC(=S)NC2=O)c1OS(=O)(=O)c1ccc(NC(C)=O)cc1	-	-	-	69	-	-	-	9.3
C=CCN1C(=O)[C@@H](CC(=O)N2CCOCC2)[C@]2(C(=O)OCC)CCCCC/C=C/12	-	-	-	-	.	.	.	.
N#Cc1c(Cl)c(Cl)c2nnc(-c3ccc(Br)cc3)n2c1Cl	-	-	-	44	-	.	40	11
O=C(O)c1cn(-c2ccc(F)cc2)c2cc(N3CCNCC3)c(F)cc2c1=O	-	-	-	-	-	-	.	.
